Assay results from paper PMC6477682 (Journal of the American Chemical Society, 2018).

Legend:
S. aureus = test: Photoinactivation; format: cell-based, Staphylococcus aureus; conditions: at 1 µM and 2 µM, with and without photoirradiation (Figure 4c)
LOS- A. baumannii cells = test: Photoinactivation of LOS- A. baumannii; format: cell-based, Acinetobacter baumannii; conditions: at the same concentrations, with and without photoirradiation (Figure 5c)
Summary of the method: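 AB5075-derived LOS− strain grown to OD600~0.7, washed, diluted in PBS (pH 7.4) to ~1×10^8 cfu/mL, incubated 15 min with eosin-conjugated peptide (2 µM) or controls. Half the suspension irradiated 15 min with blue light (120 W lamp, fluorescein filter, 20X objective); the other half kept dark. Plated on LB agar + 10 µg/mL polymyxin b, 24 h. Killing from colony counts vs untreated PBS control; mean of two trials.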

O=C1OC2(c3ccccc31)c1cc(Br)c(O)c(Br)c1Oc1c2cc(Br)c(O)c1Br [eosin]
S. aureus cell death, controls (S. aureus): did not elicit cell death
LOS- A. baumannii cell death, controls (LOS- A. baumannii cells): did not elicit A. baumannii cell death
